# Experimental data as given in PubChem BioAssay AID651560 (Sanford-Burnham Center for Chemical Genomics, 2012).
# Hit rate of the full screen: of about 360,000 compounds, about 820 (0.23%) were called active. Shown is part of a subset that was picked to be rich in actives. A number with no mark means an inactive call.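 The calls were made as follows: active = compounds that cut the enzyme signal by at least half of the control window in the single-dose screen; inactive = the rest.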
# Biological target: Low molecular weight phosphotyrosine protein phosphatase (Homo sapiens) (UniProt P24666)
# Assay: LMPTP phosphatase inhibitors, primary screen, biochemical, fluorescence intensity, uHTS (AID 651560);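 also: plate controls were DMSO wells with enzyme plus substrate for no effect and substrate without enzyme for full effect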
# Settings: recombinant LMPTP-A, OMFP fluorogenic substrate, at 20 µM, hits give high values
# How it was run: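 Test system: LMPTP-A, protein tyrosine phosphatase of low molecular weight; Input: 0.625 nM enzyme; Incubation: 50 min dark incubation at room temperature; Signal: endpoint fluorescence intensity from OMFP dephosphorylation; Read-out basis: % inhibition versus control wells.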
# Low molecular weight phosphotyrosine protein phosphatase (Homo sapiens), sequence (P24666 whole entry, looked up): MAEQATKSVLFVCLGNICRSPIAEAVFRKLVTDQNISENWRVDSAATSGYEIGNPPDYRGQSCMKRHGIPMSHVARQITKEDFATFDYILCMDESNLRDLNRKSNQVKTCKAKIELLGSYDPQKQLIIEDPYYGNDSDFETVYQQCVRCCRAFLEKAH
row,SMILES,inhibition
1,COc1ccc(Cc2nnc(NC(=O)Cc3cccs3)s2)cc1,76.7% (active)
2,Cc1cccc(C)c1NC1=NC(=S)N(c2ccc(N(C)C)cc2)C1(C)C,-0.864%
3,CCCCN(C(=O)C1CCC1)c1c(N)n(Cc2ccccc2)c(=O)[nH]c1=O,-1.05%
4,CC1CCN(C(=S)c2cccc(O)c2)CC1,0.643%
5,CCN(CC)C(=O)CS(=O)CC(=O)Nc1cc(OCCOC)c(Cl)cc1Cl (centres undefined),-0.0342%
6,COc1ccc(CC(NC(C)=O)C(=O)NC2CCN(C(=O)c3ccc(Cl)cc3)CC2)cc1 (centres undefined),0.435%
7,CCCOc1ccc(C2C(C(=O)c3ccc(C)o3)=C(O)C(=O)N2CCCn2ccnc2)cc1 (centres undefined),20.9%
8,O=c1ccc2cc(S(=O)(=O)N3CCN(c4ccccc4)CC3)ccc2o1,-2.32%
9,Cn1c(=O)c2c(ncn2CC(=O)N/N=C/c2cn[nH]c2-c2ccc(F)cc2)n(C)c1=O,-0.239%
10,CCc1ccc(CCC(=O)Nc2ccc(S(N)(=O)=O)cc2)o1,-1.91%
11,C[C@H]1CN([C@@H](C)CO)S(=O)(=O)c2ccc(-c3cccc(F)c3)cc2O[C@@H]1CN(C)C,-1.08%
12,CS(=O)(=O)c1ccc(C(=O)NNC(=O)c2cccs2)cc1,-1.18%
13,O=C(CO/N=C/c1ccccc1OC(F)F)NC1CCCC1,-0.427%
14,C=CCn1c(Oc2ccc(C(=O)OC)cc2)nc2c1c(=O)n(C)c(=O)n2C,-1.9%
15,Cc1ccccc1OCC(=O)NNC(=O)c1ccc(-n2cncn2)c([N+](=O)[O-])c1,-1.02%
16,Cc1ccc(C(=O)NNC(=O)c2cc3cc4ccccc4nc3s2)cc1,50.6% (active)
17,COc1cccc(CNC(=O)C(=O)NCCC2CCCCN2S(=O)(=O)c2ccc(C)cc2)c1 (centres undefined),0.141%
18,CCCc1nc(-c2cc3cc(C)ccc3[nH]c2=O)no1,-2.23%
19,COc1ccc(NC(=O)c2cc(=O)[nH]c3ccccc23)cc1S(=O)(=O)N1CCOCC1,-0.651%
20,O=C(COc1ccc([N+](=O)[O-])cc1)Nc1cccc(C(=O)Nc2ccccc2C(=O)O)c1,0.459%
21,COCCNc1nc(-c2ccccc2)nc2c1oc1ccccc12,2%
22,CCN(CC)CCNC(=O)c1sc2ncn(CC(=O)Nc3ccc(C)c(Cl)c3)c(=O)c2c1C,-0.286%
23,O=C(NNC(=O)c1ccc2ccccc2c1)c1ccc(Cl)cc1,49.6% (active)
24,COc1ccc(C(O)c2nc(-c3ccc4c(c3)OCO4)cs2)cc1 (centres undefined),0.808%
25,Cn1c(SCC(=O)Nc2ccc(Cl)cc2)nc(O)cc1=O,-0.456%
26,COc1cccc(N(C(=O)c2ccn[nH]2)C2(C(=O)Nc3c(C)cccc3C)CCCCC2)c1,-0.749%
27,COc1cc(CCN=Cc2ccccc2O)c([N+](=O)[O-])cc1OC,0.174%

row,SMILES,inhibition
1,COCc1ccc(CN2CCC(Oc3ccc(C(=O)NCc4ccccn4)cc3)CC2)o1,-0.769%
2,CC(=O)Nc1ccc(CNc2nc(NCCN(C)C)nc3cc(-c4ccccc4)sc23)cc1,1.9%
3,C[C@@H](C(=O)Nc1ccc2ccccc2c1)[C@@H]1C[C@@]1(C)[C@@H](NC(=O)c1cccnc1)c1ccccc1,0.267%
4,CC1(C)C2CC=C(/C=N/NC(=O)c3ccc(Cl)cc3)C1C2 (centres undefined),-2.83%
5,COCCNc1nc(NCc2ccc(NC(C)=O)cc2)c2sccc2n1,51.4% (active)
6,CN(CC(=O)Nc1ccc(Cl)cc1)C(=O)CNC(=O)c1ccc2ccccc2c1,0.862%
7,CCSc1nc2c(c(=O)[nH]1)C(c1cccnc1)C(C(=O)OC(C)C)=C(C)N2 (centres undefined),-1.3%
8,O=c1c(Cl)c(NCc2ccc(F)cc2Cl)cnn1C12CC3CC(CC(C3)C1)C2,1.08%
9,COc1ccc(-c2oc3ncn(Cc4ccco4)c(=N)c3c2-c2ccc(OC)cc2)cc1,3.1%
10,C/C(=N\Nc1nc2ccccc2[nH]1)c1cccs1,1.27%
11,CSCCC(NC(=O)c1ccco1)C(=O)NCCc1ccc(F)cc1 (centres undefined),-1.2%
12,Cn1c(C(=O)OC(C(=O)NC2CCCCC2)c2ccccn2)cc2sccc21 (centres undefined),0.323%
13,Cc1ccccc1NC(=O)Cc1nc(COC(=O)CNC(=O)c2ccc(Cl)cc2Cl)cs1,0.684%
14,O=c1c2ccccc2nnn1CSc1nc2sc3c(c2c(=O)n1CC1CCCO1)CCC3 (centres undefined),4.21%
15,C[C@@H]1CN([C@@H](C)CO)C(=O)CCCn2nncc2CO[C@@H]1CN(C)S(=O)(=O)c1ccc(-c2ccccc2)cc1,-1.91%
16,CCOC(=O)Cc1cc(=O)[nH]c(/N=C(\N)Nc2ccc(OC)cc2)n1,-0.31%
17,CCN(CC)Cc1nc2sc(C)c(C)c2c(=O)[nH]1,-1.11%
18,O=C(CNC(=O)c1cc2c(s1)CCC2)Nc1ccccc1Br,5.93%
19,COc1ccc2c(C)c(CCC(=O)NC3CC3)c(=O)oc2c1C,-1.16%
20,O=C(CN1CCN(C(=O)c2ccco2)CC1)Nc1ccc2c(c1)OCO2,-0.639%
21,FC(F)(F)c1cccc(-c2nc(COc3ccc(Cl)cc3Cl)no2)c1,2.97%
22,CCOC(=O)N1CCN(C(=S)Nc2ccc(C)cc2C)CC1,-1.47%
23,COc1ccc2[nH]c(=O)c(-c3noc(-c4ccc(F)cc4)n3)cc2c1,48.8% (active)
24,Cc1cc(F)ccc1NC(=O)C(C)n1c2ccccc2c2nc(=O)cc(C)n21 (centres undefined),-1.13%
25,Nc1ccc(Cl)c(S(=O)(=O)Nc2ccccc2Cl)c1,-0.587%
26,CCOc1ccc(-c2nc(N)ncc2-c2ccccc2OC)c(O)c1,53.5% (active)
27,CCN(c1ccccc1)S(=O)(=O)c1cc2c(cc1C)n(C)c(=O)c(=O)n2C,0.0122%
